Measurements published in ChEMBL document CHEMBL1240321, “Cyclostreptin binds covalently to microtubule pores and lumenal taxoid binding sites” (Nat Chem Biol, 2007).
Active and inactive are the calls of the source. The calls are words filed in the database; no cut-off is given here.

Key:
[1] = Displacement of [3H]discodermolide from microtubule assessed as bound radioligand level at 20 uM treated before radioligand addition by competitive binding assay
[2] = Binding affinity to microtubule
[3] = Displacement of [3H]paclitaxel from microtubule assessed as bound radioligand level at 20 uM treated after radioligand addition by competitive binding assay
[4] = Displacement of [3H]paclitaxel from microtubule assessed as bound radioligand level at 20 uM treated before radioligand addition by competitive binding assay
[5] = Displacement of [3H]discodermolide from microtubule assessed as bound radioligand level at 20 uM treated after radioligand addition by competitive binding assay
[6] = Displacement of [3H]epothilone B from microtubule assessed as bound radioligand level at 20 uM treated after radioligand addition by competitive binding assay
[7] = Displacement of [3H]epothilone B from microtubule assessed as bound radioligand level at 20 uM treated before radioligand addition by competitive binding assay
[8] = tested on: 1A9/ptx-22; experiment: Cytotoxicity against human 1A9PTX22 cells at 5 uM; assay type: functional, cell-based
[9] = tested on: 1A9/ptx-10; experiment: Cytotoxicity against human 1A9PTX10 cells at 5 uM; assay type: functional, cell-based
[10] = tested on: A549; experiment: Cytotoxicity against human A549 cells at 5 uM; assay type: functional, cell-based
[11] = tested on: A2780; experiment: Cytotoxicity against human A2780 cells at 5 uM; assay type: functional, cell-based
[12] = tested on: A2780-1A9; experiment: Cytotoxicity against human A2780-1A9 cells at 5 uM; assay type: functional, cell-based
[13] = tested on: A2780 ADR; experiment: Cytotoxicity against human A2780AD cells at 5 uM; assay type: functional, cell-based
[14] = Micronucleation in potoroo PtK2 cells at 10 uM treated for 7 hrs followed by compound washout measured after 48 hrs by flow cytometry; settings: Potorous tridactylus
[15] = tested on: A549; experiment: Induction of mitotic cell cycle arrest in human A549 cells assessed as accumulation of cells at G2+M phase at 20 nM after 24 hrs by flow cytometry (Rvb= 19.6%); assay type: functional
[16] = Induction of micronucleation in potoroo PtK2 cells at 2 uM after 7 hrs by flow cytometry; assay type: functional, Potorous tridactylus
[17] = tested on: A2780; experiment: Induction of mitotic cell cycle arrest in human A2780 cells assessed as accumulation of cells at SubG1 phase at 15 nM after 24 hrs by flow cytometry (Rvb= 2.5%); assay type: functional
[18] = tested on: PtK2; experiment: Induction of microtubule bundle formation in potoroo PtK2 cells at 5 uM after 7 hrs by flow cytometry; assay type: cell-based; settings: Potorous tridactylus
[19] = tested on: A549; experiment: Induction of mitotic cell cycle arrest in human A549 cells assessed as accumulation of cells at SubG1 phase at 20 nM after 24 hrs by flow cytometry (Rvb= 25%); assay type: functional
[20] = Induction of mitotic cell cycle arrest at G1/G0 phase in potoroo PtK2 cells 10 uM after 7 hrs by flow cytometry (Rvb= 60%); assay type: functional, Potorous tridactylus
[21] = tested on: PtK2; experiment: Induction of micronucleation in potoroo PtK2 cells at 10 uM after 7 hrs by flow cytometry; settings: Potorous tridactylus
[22] = Cytotoxicity against human A2780AD cells; assay type: functional, cell-based; settings: A2780 ADR
[23] = tested on: PtK2; experiment: Induction of microtubule bundle formation in potoroo PtK2 cells at 2 uM after 7 hrs by flow cytometry; assay type: cell-based; settings: Potorous tridactylus
[24] = Induction of micronucleation in potoroo PtK2 cells at 5 uM after 7 hrs by flow cytometry; assay type: functional, Potorous tridactylus
[25] = Cytotoxicity against human A2780-1A9 cells; assay type: functional, cell-based
[26] = tested on: A549; experiment: Induction of mitotic cell cycle arrest in human A549 cells assessed as accumulation of cells at G1/G0 phase at 20 nM after 24 hrs by flow cytometry (Rvb= 39.2%); assay type: functional
[27] = tested on: PtK2; experiment: Displacement of Flutax-2 from microtubule in potoroo PtK2 cells at 100 uM; settings: Potorous tridactylus
[28] = tested on: PtK2; experiment: Induction of microtubule bundle formation in potoroo PtK2 cells at 10 uM treated for 7 hrs followed by compound washout measured after 48 hrs; settings: Potorous tridactylus
[29] = tested on: A2780; experiment: Induction of mitotic cell cycle arrest in human A2780 cells assessed as accumulation of cells at G2+M phase at 15 nM after 24 hrs by flow cytometry (Rvb= 20%); assay type: functional
[30] = Induction of micronucleation in potoroo PtK2 cells at 10 uM after 7 hrs by flow cytometry; assay type: functional, Potorous tridactylus
[31] = tested on: A2780; experiment: Induction of mitotic cell cycle arrest in human A2780 cells assessed as accumulation at S phase at 15 nM after 24 hrs by flow cytometry (Rvb= 17.5%); assay type: functional
[32] = Cytotoxicity against human 1A9PTX22 cells; assay type: functional, cell-based; settings: 1A9/ptx-22
[33] = Cytotoxicity against human 1A9PTX10 cells; assay type: functional, cell-based; settings: 1A9/ptx-10
[34] = tested on: A2780; experiment: Induction of mitotic cell cycle arrest in human A2780 cells assessed as accumulation of cells at G1/G0 phase at 15 nM after 24 hrs by flow cytometry (Rvb= 60%); assay type: functional
[35] = Binding affinity to microtubule pretreated with cyclostreptin
Summary of the method: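 Glutaraldehyde-crosslinked microtubules (60 µM) were preincubated overnight at 22 °C with 66 µM cyclostreptin in GAB (3.4 M glycerol, 10 mM NaPi, 1 mM EGTA, 6 mM MgCl2, pH 6.7) plus 0.1 mM GTP, then dialyzed 5 h against the same buffer. Flutax-2 (50 nM) was titrated with these microtubules, and the association constant for Flutax-2 binding was calculated.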

[36] = tested on: A2780; experiment: Induction of mitotic cell cycle arrest in human A2780 cells assessed as accumulation at S phase at 5 uM after 24 hrs by flow cytometry (Rvb= 17.5%); assay type: functional
[37] = Induction of mitotic cell cycle arrest in human A2780AD cells assessed as accumulation of cells at G1/G0 phase at 5 uM after 24 hrs by flow cytometry (Rvb= 59.2%); assay type: functional, A2780 ADR
[38] = tested on: A2780; experiment: Induction of mitotic cell cycle arrest in human A2780 cells assessed as accumulation of cells at G2+M phase at 5 uM after 24 hrs by flow cytometry (Rvb= 20%); assay type: functional
[39] = tested on: A2780; experiment: Induction of mitotic cell cycle arrest in human A2780 cells assessed as accumulation of cells at SubG1 phase at 5 uM after 24 hrs by flow cytometry (Rvb= 2.5%); assay type: functional
[40] = Induction of mitotic cell cycle arrest in human A2780AD cells assessed as accumulation of cells at G2+M phase at 5 uM after 24 hrs by flow cytometry (Rvb= 20.5%); assay type: functional, A2780 ADR
[41] = Induction of mitotic cell cycle arrest in human A2780AD cells assessed as accumulation of cells at SubG1 phase at 5 uM after 24 hrs by flow cytometry (Rvb= 4.1%); assay type: functional, A2780 ADR
[42] = Induction of mitotic cell cycle arrest in human A2780AD cells assessed as accumulation at S phase at 5 uM after 24 hrs by flow cytometry (Rvb= 16.2%); assay type: functional, A2780 ADR
[43] = tested on: A2780; experiment: Induction of mitotic cell cycle arrest in human A2780 cells assessed as accumulation of cells at G1/G0 phase at 5 uM after 24 hrs by flow cytometry (Rvb= 60%); assay type: functional
[44] = tested on: A2780; experiment: Cytotoxicity against human A2780 cells; assay type: functional, cell-based
[45] = tested on: A549; experiment: Cytotoxicity against human A549 cells; assay type: functional, cell-based

C/C(=C\c1csc(C)n1)[C@@H]1C[C@@H]2O[C@@H]2CCC[C@H](C)[C@H](O)[C@@H](C)C(=O)C(C)(C)[C@@H](O)CC(=O)O1 [EPOTHILONE A]
Activity [1]: 96%
Kd [2]: 28 nM
Activity [3]: 46%
Activity [4]: 49%
Activity [5]: 95%
Activity [6]: 49%
Activity [7]: 49%

C=C/C=C\[C@H](C)[C@H](OC(N)=O)[C@@H](C)[C@H](O)[C@@H](C)C/C(C)=C\[C@H](C)[C@@H](O)[C@@H](C)/C=C\[C@@H](O)C[C@@H]1OC(=O)[C@H](C)[C@@H](O)[C@H]1C [DISERMOLIDE]
Activity [1]: 31%
Kd [2]: 0.18 nM
Activity [5]: 27%

CC1=C[C@H]2[C@@H](O)[C@H](C)[C@@H](O)[C@@H]2[C@H]2[C@H]3[C@@H](C[C@@H]12)[C@@]1(C)CC[C@H]2OC(=O)[C@]34O[C@@]4(O1)[C@@H]2C
Activity [8]: inactive
Activity [9]: inactive
Activity [10]: inactive
Activity [11]: inactive
Activity [12]: inactive
Activity [13]: inactive

CC(=O)O[C@H]1C(=O)[C@@]2(C)[C@H]([C@H](OC(=O)c3ccccc3)[C@]3(O)C[C@H](OC(=O)[C@H](O)[C@@H](NC(=O)c4ccccc4)c4ccccc4)C(C)=C1C3(C)C)[C@]1(OC(C)=O)CO[C@@H]1C[C@@H]2O [PACLITAXEL]
Activity at 10 µM [14]: 40%
Activity [15]: 8.85%
Activity [16]: 4%
Activity [17]: 15.7%
Kd [2]: 70 nM
Activity [18]: 4%
Activity [19]: 36.9%
Activity [20]: 50%
Activity [21]: 4%
IC50 [22]: 900 nM
Activity [23]: 4%
Activity [24]: 4%
IC50 [25]: 1.1 nM
Activity [26]: 8.4%
Activity [27]: Active
Activity [28]: Active
Activity [29]: 70.8%
Activity [30]: 4%
Activity [31]: 7%
IC50 [32]: 19 nM
IC50 [33]: 30 nM
Activity [34]: 6.5%

CC(=O)O[C@H]1C(=O)[C@]2(C)[C@@H](OC(=O)[C@H](C)NC(=O)c3ccc(-c4c5cc(F)c(=O)cc-5oc5cc(O)c(F)cc45)c(C(=O)O)c3)C[C@H]3OC[C@@]3(OC(C)=O)[C@H]2[C@H](OC(=O)c2ccccc2)[C@]2(O)C[C@H](OC(=O)[C@H](O)[C@@H](NC(=O)c3ccccc3)c3ccccc3)C(C)=C1C2(C)C [FLUTAX 2]
Kd [2]: 14 nM
Activity [35]: inactive

C/C(=C\c1csc(C)n1)[C@@H]1C[C@@H]2O[C@]2(C)CCC[C@H](C)[C@H](O)[C@@H](C)C(=O)C(C)(C)[C@@H](O)CC(=O)O1 [PATUPILONE]
Activity [1]: 79%
Kd [2]: 1.3 nM
Activity [3]: 31%
Activity [4]: 33%
Activity [5]: 76%
Activity [6]: 9%
Activity [7]: 9%

CC1=C[C@H]2[C@@H](O)[C@H](C)[C@@H](O)[C@@H]2[C@H]2[C@@H]3[C@H]4C(=O)O[C@@H]5CC[C@@](C)(O[C@@H]4[C@@H]5C)[C@@H]3C[C@@H]12
Activity [8]: inactive
Activity [36]: 22.5%
Activity [37]: 56.9%
Activity [38]: 16%
Activity [39]: 2.8%
Activity [40]: 21.5%
Activity [9]: inactive
Activity [10]: inactive
Activity [41]: 2%
Activity [42]: 19.6%
Activity [11]: inactive
Activity [12]: inactive
Activity [13]: inactive
Activity [43]: 58.7%

CC(=O)O[C@@]12CO[C@@H]1C[C@H](O)[C@@]1(C)C(=O)[C@H](O)C3=C(C)[C@@H](OC(=O)[C@H](O)[C@@H](NC(=O)OC(C)(C)C)c4ccccc4)C[C@@](O)([C@@H](OC(=O)c4ccccc4)[C@H]21)C3(C)C [DOCETAXEL]
IC50 [44]: 0.5 nM
IC50 [45]: 7.2 nM
IC50 [22]: 285 nM
IC50 [25]: 0.6 nM
